Laboratory results published in the EternaBench riboswitch data.

Tested on: MS2 coat protein
Assay: apparent Kd, MS2 coat protein; higher = weaker binding; RNA-MaP array; FMN 200 µM where present
How it was run: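 Green signal was scaled to red-channel RNA signal and control-cluster median Fmax, and the apparent Kd was taken as the median of filtered per-cluster binding-curve fits. The binding series used SNAP-549-labelled MS2 coat protein from 0.7 or 1.5 nM, doubling to 3 µM, on designs transcribed by stalled E. coli RNA polymerase on Illumina sequencing-chip clusters. Each series ran without and then with constant ligand in 100 mM Tris-HCl pH 7.5, 80 mM KCl, 4 mM MgCl2, BSA, DTT, yeast tRNA and Tween-20.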

[1] = designed as: ON switch for flavin mononucleotide, no ligand
[2] = ligand present: flavin mononucleotide, designed as: ON switch for flavin mononucleotide
[3] = designed as: OFF switch for flavin mononucleotide, no ligand
[4] = ligand present: flavin mononucleotide, designed as: OFF switch for flavin mononucleotide

Sequence: GCUGUCGCGUGAGGAUAUGGUCGGCUGUGCUGACCAGAAGGCAUGUCGAUAGACAUGAGGAUCACCCAUGUGGUUAGGGCGGCU
- apparent Kd [1]: 0.79 µM
- apparent Kd [2]: 0.313 µM

Sequence: GCUUGUGAAGGAUAUACUGGCGGCGUGCGCUCGGCGCGCGCACAUGAGGAUCACCCAUGUAGAAGGUCAAACGU
- apparent Kd [3]: 0.0143 µM
- apparent Kd [4]: 0.0131 µM

Sequence: GCUUUAGCACAUGAGGAUCACCCAUGUAGCGUGGGCUUACACAGAAGGGCAAACCGUUACGGGAUGUAGGAUAUGUGCAAAAUG
- apparent Kd [1]: 0.196 µM
- apparent Kd [2]: 0.0686 µM

Sequence: GGAAAACAUGAGGAUCACCCAUGUGAGGAUAUCGAUGUCCAAAGAAAAGUGCGGGACUCGAGAAGGCACUUGGA
- apparent Kd [3]: 0.0529 µM
- apparent Kd [4]: 0.0337 µM

Sequence: GGAAAAUUGAUCCCUUUUUAUUACAUGAGGAUCACCCAUGUGCAGGAUAUCGAUUAUUAUAGUUUCGAGAAGGGCAAGAAUUGU
- apparent Kd [3]: 0.0403 µM
- apparent Kd [4]: 0.276 µM

Sequence: GGAAAUCAUGUAGGAUAUGCAUGGCGAAGCUACGCAGAAGGACAUGAGGAUCACCCAUGUUCUGGCUACCGAGUUCGGUGGCAA
- apparent Kd [3]: 0.0225 µM
- apparent Kd [4]: 0.104 µM

Sequence: GGAAGCACGACGGAGCUAAGGUAGAAGGAUAUCCACGGCUAUAUCCACAUGAGGAUCACCCAUGUGGAGAAGGUCUAUCUUAAG
- apparent Kd [3]: 0.00551 µM
- apparent Kd [4]: 0.0088 µM

Sequence: GGAAGGUCAGGAUAUGCGAGGGAGUGGGAAAUAGGAUGGUAGCAGAAGGGACAUGAGGAUCACCCAUGUUAGGA
- apparent Kd [3]: 0.031 µM
- apparent Kd [4]: 0.0273 µM

Sequence: GGAAUAGCAUGAGGAUAUGCUGGAGUUUAGACAGCAGAAGGCAUGUCAUAAGACAUGAGGAUCACCCAUGUAAUUACAAUACCA
- apparent Kd [1]: 0.102 µM
- apparent Kd [2]: 0.0117 µM

Sequence: GGAAUGUCGGGAGGAUAUCCAAAUGUAUACAUAGGAGAAGGCCCGCACAUGAGGAUCACCCAUGUAAUAACGCGUGGCAUCAAC
- apparent Kd [3]: 0.0828 µM
- apparent Kd [4]: 0.119 µM

Sequence: GGACAUCCCACAGGAUAUGCUGGACUUUGUCCAGCAGAAGGGUGAAACACAUGAGGAUCACCCAUGUGGAUGUCCAUAUUUAAU
- apparent Kd [1]: 0.179 µM
- apparent Kd [2]: 0.694 µM

Sequence: GGACAUGUCGUCUACAUGAGGAUCACCCAUGUCGAUAGACAUGAGGAUAUCGAUAAGAAUUGUAUCGAGAAGGUAUGUAGGUCC
- apparent Kd [1]: 0.0187 µM
- apparent Kd [2]: 0.0249 µM

Sequence: GGACAUUUACAGAAGGGCAAAUUUUAUAGUGAAUAUUUAGUUCUGAUUUGCAGGAUAUGUUGAACAUGAGGAUCACCCAUGUCC
- apparent Kd [1]: 0.0183 µM
- apparent Kd [2]: 0.0109 µM

Sequence: GGACGACACAUGAACAUGAGGAUCACCCAUGUAAAUUCUCAUGAGGAUAUGGAUCCUAAUUGGAUCCAGAAGGCAUGGUCGUCC
- apparent Kd [1]: 1.15 µM
- apparent Kd [2]: 0.38 µM

Sequence: GGACGUCACAUGAACAUGAGGAUCACCCAUGUAAAUUCUCAUGAGGAUAUGGUUCCUAAUUGGAACCAGAAGGCAUGGACGUCC
- apparent Kd [1]: 1.45 µM
- apparent Kd [2]: 0.408 µM

Sequence: GGACGUCACAUUAACAUGAGGAUCACCCAUGUCAAAAGACAUGAGGAUAUGGAUCCUAAUUGGAUCCAGAAGGCAUGGACGUCC
- apparent Kd [1]: 0.664 µM
- apparent Kd [2]: 0.0334 µM

Sequence: GGACGUCACAUUUACAUGAGGAUCACCCAUGUCUCUUGAUAUGAGGAUAUGUAUACGAAUCGUAUACAGAAGGCAUGGACGUCC
- apparent Kd [1]: 0.0717 µM
- apparent Kd [2]: 0.0298 µM

Sequence: GGACGUCAGAUUAACAUGAGGAUCACCCAUGUCUUUUGACAUGAGGAUAUCCAUCCUAAUUGGAUGGAGAAGGCAUGGACGUCC
- apparent Kd [1]: 0.975 µM
- apparent Kd [2]: 0.189 µM

Sequence: GGACGUCUCAUUAACAUGAGGAUCACCCAUGUCAAAAGACAUGAGGAUAUGGAUCCUAAUUGGAUCCAGAAGGCAUGGACGUCC
- apparent Kd [1]: 0.939 µM
- apparent Kd [2]: 0.0592 µM

Sequence: GGAGAUACAUGAGGAUCACCCAUGUAGGAUAUCUAGUAUAUAUAUGGCGAAAGCCAUAUAUAUAUAGAGAAGGGCGUACACACC
- apparent Kd [3]: 0.009 µM
- apparent Kd [4]: 0.00791 µM

Sequence: GGAGCACACAUUAACAUGAGGAUCACCCAUGUCUAAAGACAUGAGGAUAUGGAUCCGAAAAGGAUCCAGAAGGCAUGGUGCUCC
- apparent Kd [1]: 0.207 µM
- apparent Kd [2]: 0.0117 µM

Sequence: GGAGCACACAUUUACAUGAGGAUCACCCAUGUCAAAAGACAUGAGGAUAUGGAUCCGAAAAGGAUCCAGAAGGCAUGGUGCUCC
- apparent Kd [1]: 0.106 µM
- apparent Kd [2]: 0.00838 µM

Sequence: GGAGCCGGUACUGAGGAUAUUCAUAUUAAAACAUGAGGAUCACCCAUGUAGGCCAGAAGGCCUUGGGAGAAGGCAGACCAGCUCG
- apparent Kd [1]: 0.391 µM
- apparent Kd [2]: 0.0267 µM

Sequence: GGAGCGGAAGGAUAUGCUGCGGGAUUGCAUGGAAAGAAAAUACAUGAGGAUCACCCAUGUAGAAGGUCCGUGAA
- apparent Kd [3]: 0.0282 µM
- apparent Kd [4]: 0.0701 µM

Sequence: GGAGGACAUGAGGAUCACCCAUGUGGAUGAACGCUAGGAUAUGCGUGCAGGAAGAGUGGAGCAGAAGGAGUGGGUU
- apparent Kd [1]: 0.0282 µM
- apparent Kd [2]: 0.0232 µM

Sequence: GGAUAGGAAAGAGGAUAUACGUGCUAGAGAUACUAGCAAAAUUUCCUCACAUGAGGAUCACCCAUGUAGAAGGCUGUCCUAUCG
- apparent Kd [3]: 0.00595 µM
- apparent Kd [4]: 0.0389 µM

Sequence: GGAUAGGACAGAGGAUAUACGGAUAGGAUCUACUAUCAAACAAGUCCUACAUGAGGAUCACCCAUGUAGAAGGCUGUCCUAUCG
- apparent Kd [3]: 0.0169 µM
- apparent Kd [4]: 0.0221 µM
